Reference: ChEMBL document CHEMBL1144024, “Low molecular weight lignin suppresses activation of NF-kappaB and HIV-1 promoter” (Bioorg Med Chem, 2008)
Values after ≈ are worked out from the molar mass of the structure shown.

Columns and labels:
[1] = tested on: Human immunodeficiency virus 1; test: Inhibition of HIV1 5'-long terminal repeat promoter expression in human 293T cells by luciferase assay; type: functional; conditions: Human immunodeficiency virus 1, HEK-293T
How it was run: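 293-T cells co-transfected in 10-cm dishes with 5 lg CD-12-luc LTR reporter plus 0.008 lg pCMV-β-galactosidase. Replated after 2 h and cultured 4 h, then exposed to test agent or vehicle for 20 h (lignins) or 21 h (model compounds). Luciferase chemiluminescence normalized to β-galactosidase. IC50 reported; lignin data are means of three independent experiments.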

[2] = Inhibition of TNF-induced NF-kappaB activation in human […] cells by luciferase assay; type: cell-based
How it was run: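 293-T cells co-transfected with 5 lg NF-κB luciferase reporter plus 0.008 lg pCMV-β-galactosidase, then replated after 2 h. Cultured 19 h (lignins) or 20 h (model compounds) before 1 h pretreatment with test agent. Stimulated with 3 ng/ml TNFα for 5 h. Luciferase chemiluminescence normalized to β-galactosidase activity; IC50 reported.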

SMILES	IC50 [1]	IC50 [2]
CCCc1cc(OC)c(O)c(-c2cc(CCC)cc(OC)c2O)c1	> 150 µg/mL	> 150 µg/mL
COc1cc([C@H]2Oc3c(OC)cc(/C=C/CO)cc3[C@@H]2CO)ccc1O	34 µg/mL (≈ 94.9 µM)	19 µg/mL (≈ 53 µM)
COc1cc([C@@H](O)[C@@H](CO)Oc2ccccc2OC)ccc1O	> 150 µg/mL	126 µg/mL (≈ 393 µM)
COc1cc([C@@H](O)[C@@H](CO)c2ccc(O)c(OC)c2)ccc1O	> 150 µg/mL	> 150 µg/mL

Second part, the compound after the results:

IC50 [1]	IC50 [2]	SMILES
> 150 µg/mL	49 µg/mL (≈ 137 µM)	COc1cc([C@@H]2OC[C@@H]3[C@H]2CO[C@H]3c2ccc(O)c(OC)c2)ccc1O (single isomer, unassigned) [(+)-PINORESINOL]
107 µg/mL (≈ 336 µM)	43 µg/mL (≈ 135 µM)	COc1cc(C(=O)[C@@H](CO)Oc2ccccc2OC)ccc1O
